The record followed here is ChEMBL document CHEMBL4304743, “Discovery of ( E)- N1-(3-Fluorophenyl)- N3-(3-(2-(pyridin-2-yl)vinyl)-1 H-indazol-6-yl)malonamide (CHMFL-KIT-033) as a Novel c-KIT T670I Mutant Selective Kinase Inhibitor for Gastrointestinal Stromal Tumors (GISTs)” (J Med Chem, 2019).

The structures appear in SMILES notation. Calls of active or inactive are those of the source. No cut-off for these calls is given here.

Data set [1] is described as follows: Antiproliferative activity in mouse BAF3 cells after 72 hrs by CCK8 assay. The data set is classed as cell-based. The procedure, abridged:
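IL-3-independent BaF3 cells carrying tel-c-KIT constructs, grown in RPMI 1640 with 10% FBS. Cells at 1.5-5 × 10^4 cells/mL mixed directly with serial compound dilutions, 72 h at 37 °C, 5% CO2. CCK-8 read-out at 450 nm, normalized to DMSO; GI50 by curve fitting.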
Background: Tetrazolium dyes change colour on reduction, which living cells bring about.

Data set [2] deals with Mast/stem cell growth factor receptor Kit (Homo sapiens), P10721 [V559D,T670I]. The data set is described as follows: Inhibition of TEL fused c-KIT T670I/V559D double mutant (unknown origin) transfected in mouse BAF3 cells assessed as growth inhibition after 72 hrs by CCK8 assay. It counts as cell-based. A digest of the protocol: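 Tel-c-KIT-transformed BaF3 lines (IL-3 independent) kept in RPMI 1640 with 10% FBS, 2% L-glutamine and pen/strep. Cells at 1.5 to 5 × 10^4 cells/mL mixed with graded compound and incubated 72 h at 37 °C, 5% CO2. Viability by CCK-8 absorbance at 450 nm, normalized to DMSO. GI50 from dose–response fit.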
Mast/stem cell growth factor receptor Kit (Homo sapiens), P10721 [V559D,T670I], sequence (P10721 whole entry V559D/T670I, the tested form may be a part): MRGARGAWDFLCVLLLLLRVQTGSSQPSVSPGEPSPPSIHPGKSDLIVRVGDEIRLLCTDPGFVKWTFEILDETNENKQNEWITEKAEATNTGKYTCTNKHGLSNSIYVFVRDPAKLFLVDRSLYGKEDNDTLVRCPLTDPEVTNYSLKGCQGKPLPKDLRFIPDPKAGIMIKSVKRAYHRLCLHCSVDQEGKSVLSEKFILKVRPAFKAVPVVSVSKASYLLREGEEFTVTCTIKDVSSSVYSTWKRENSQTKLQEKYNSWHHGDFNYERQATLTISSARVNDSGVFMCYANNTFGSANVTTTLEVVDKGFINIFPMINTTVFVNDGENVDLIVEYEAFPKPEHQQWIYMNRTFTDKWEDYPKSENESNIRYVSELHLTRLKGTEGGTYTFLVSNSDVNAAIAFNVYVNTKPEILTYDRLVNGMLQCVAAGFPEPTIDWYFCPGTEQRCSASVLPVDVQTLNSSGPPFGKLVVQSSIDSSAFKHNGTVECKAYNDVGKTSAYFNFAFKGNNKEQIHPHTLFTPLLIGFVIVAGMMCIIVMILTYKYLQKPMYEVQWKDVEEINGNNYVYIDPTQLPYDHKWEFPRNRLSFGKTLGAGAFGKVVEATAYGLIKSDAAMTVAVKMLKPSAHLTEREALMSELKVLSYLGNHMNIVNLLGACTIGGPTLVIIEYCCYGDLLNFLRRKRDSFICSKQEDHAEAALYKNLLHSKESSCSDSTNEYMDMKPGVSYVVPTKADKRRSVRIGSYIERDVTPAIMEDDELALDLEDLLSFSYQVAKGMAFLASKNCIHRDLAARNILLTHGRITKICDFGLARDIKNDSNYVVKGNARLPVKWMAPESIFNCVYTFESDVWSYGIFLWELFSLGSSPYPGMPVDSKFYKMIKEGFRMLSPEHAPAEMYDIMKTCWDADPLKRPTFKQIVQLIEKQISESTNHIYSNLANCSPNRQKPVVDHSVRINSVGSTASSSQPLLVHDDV

For data set [3], the target named is Mast/stem cell growth factor receptor Kit (Homo sapiens, UniProt P10721). The data set is described as follows: Inhibition of wild type c-KIT phosphorylation at Y823 residue in human COLO320DM cells after 2 hrs by Western blot analysis. The data set is classed as cell-based. (In general: In western blotting, separated proteins are transferred to a membrane and probed.)
Mast/stem cell growth factor receptor Kit, sequence (P10721 whole entry): as the sequence (P10721 whole entry V559D/T670I, the tested form may be a part) above, with D559V, I670T counted along it

Data set [4] concerns the target Macrophage colony-stimulating factor 1 receptor (Homo sapiens, UniProt P07333). As to the kind of experiment: Binding affinity to wild-type human partial length CSF1R (I564 to S939 residues) expressed in bacterial expression system assessed as enzyme remaining activity at 1 uM by Kinomescan assay relative to control. The procedure, abridged: (§1)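 KINOMEscan competition binding panel of 468 kinases and mutants, compound at 1 μM; binding reported as percent of control.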

Data set [5] addresses Serine/threonine-protein kinase PAK 2 (Homo sapiens, UniProt Q13177). The data set is described as follows: Binding affinity to wild-type human partial length PAK2 (P151 to R525 residues) expressed in bacterial expression system assessed as enzyme remaining activity at 1 uM by Kinomescan assay relative to control. A digest of the protocol: as §1
The test system of data set [6] is Mast/stem cell growth factor receptor Kit (Homo sapiens), P10721 [V559D,T670I]. As to the kind of experiment: Binding affinity to human partial length c-KIT V559D/T670I double mutant (Y545 to D952 residues) expressed in bacterial expression system assessed as enzyme remaining activity at 1 uM by Kinomescan method relative to control. A digest of the protocol: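 KINOMEscan binding profile (DiscoverX) run at 1 μM against a panel of 468 kinases and mutants. Read-out is percent of control (%Ctrl) remaining bound.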

A short description of data set [7]: Antiproliferative activity against human GIST48B cells incubated for 72 hrs by CCK8 assay. The data set is classed as functional. The procedure, abridged:
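Adherent GIST cells seeded at 1.5-5 × 10^4 cells/mL and left overnight at 37 °C, 5% CO2. Medium then replaced with medium holding serial compound dilutions; 72 h incubation. Viability by CCK-8, absorbance at 450 nm, normalized to DMSO control; GI50 from dose-response fit.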

Data set [8] relates to Mast/stem cell growth factor receptor Kit (Homo sapiens), P10721 [UNDEFINED MUTATION]. As to the kind of experiment: Inhibition of c-KIT 560 to 578 deletion/T670I double mutant in human GISTT1 cells assessed as reduction in c-KIT autophosphorylation at Y823 residue at 0.1 uM to 3 uM after 1 hr by Western blot analysis. It counts as cell-based. A digest of the protocol:
(§2)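 Serial compound dilutions applied for 1 h to GIST-T1, GIST-T1-T670I (CRISPR/Cas9 T670I knock-in, clone confirmed by Sanger sequencing) or GIST-5R cells in DMEM with 10% FBS. Cells then lysed and phospho-proteins detected by standard Western blotting.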

Data set [9] has the same test system. As to the kind of experiment: Inhibition of c-KIT 560 to 578 deletion mutant in human GISTT1 cells assessed as reduction in c-KIT autophosphorylation at Y823 residue at 0.1 uM to 3 uM after 1 hr by Western blot analysis. It counts as cell-based. The procedure, abridged: as §2
Data set [10] shares this test system. As to the kind of experiment: Inhibition of c-KIT 560 to 578 deletion mutant in human GISTT1 cells assessed as reduction in c-KIT autophosphorylation at Y719 residue at 0.1 uM to 3 uM after 1 hr by Western blot analysis. The data set is classed as cell-based. The procedure, abridged:
as §2

Data set [11] has the same test system. As to the kind of experiment: Inhibition of c-KIT 560 to 578 deletion/T670I double mutant in human GIST5R cells assessed as reduction in c-KIT autophosphorylation at Y703 residue at 0.1 uM to 3 uM after 1 hr by Western blot analysis. It counts as cell-based. A digest of the protocol: as §2
The test system is the same in data set [12]. As to the kind of experiment: Inhibition of c-KIT 560 to 578 deletion/T670I double mutant in human GIST5R cells assessed as reduction in STAT3 phosphorylation after 1 hr by Western blot analysis. It counts as cell-based. A digest of the protocol:
as §2

The subject of data set [13] is GISTT1. The data set is described as follows: Induction of apoptosis in human GISTT1 cells harboring c-KIT 560 to 578 deletion/T670I double mutant assessed as increase in cleaved PARP level after 24 hrs by Western blot analysis. It counts as functional, cell-based. The procedure, abridged: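 GIST-T1-T670I cells grown in DMEM with 10% FBS, exposed to serially diluted compound for 24 h. Apoptosis read by Western blot with PARP and GAPDH antibodies.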

The nature of data set [14]: Apparent volume of distribution in Sprague-Dawley rat at 1 mg/kg, iv measured after 2 to 720 mins by LC-tandem mass spectrometry analysis. The data set is classed as ADME, organism-based. Particulars: in vivo, read-out: Vz. The procedure, abridged:
(§3)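 Male Sprague-Dawley rats (190-210 g), fasted 12 h, randomized into two groups: 1 mg/kg i.v. or 10 mg/kg p.o., both formulated in 10% DMSO/90% of 5% glucose water. Blood sampled at 2-720 min (i.v.) or 5-720 min (p.o.). Plasma protein-precipitated with methanol, caffeine internal standard, LC-MS/MS. Noncompartmental analysis; triplicate, ±SD.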

A short description of data set [15]: Apparent volume of distribution in Sprague-Dawley rat at 10 mg/kg, po measured after 5 to 720 mins by LC-tandem mass spectrometry analysis. The data set is classed as ADME, organism-based. The note with it: in vivo. The procedure, abridged:
as §3

Data set [16] relates to Mus musculus. As to the kind of experiment: Inhibition of AKT phosphorylation at […] residue in tumor of human GIST5R cells xenografted in nude mouse at 100 mg/kg, po administered as single dose and measured after 2 hrs. It counts as functional, organism-based. The procedure, abridged: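 Female nu/nu mice bearing subcutaneous GIST-5R tumors (cells in Matrigel, right flank) given one oral dose of 100 mg/kg in 0.5% methylcellulose/0.4% Tween80. Tumors collected over a 2 h time course. p-c-KIT, p-ERK and p-AKT measured alongside plasma drug levels.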

The nature of data set [17]: Drug level in plasma of nude mouse xenograted with human GIST5R cells at 100 mg/kg, po administered as single dose and measured at 30 mins. The data set is classed as ADME, organism-based. The note with it: in vivo, 0.5 h. A digest of the protocol:
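GIST-5R xenograft nu/nu mice given a single 100 mg/kg oral dose; plasma drug concentration followed over a time course alongside tumor p-c-KIT, p-ERK and p-AKT.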

Data set [18] relates to Mus musculus. The data set is described as follows: Effect on body weight in nude mouse xenografted with human GIST5R cells at 25 to 100 mg/kg, po administered […] via gavage for 28 days. The data set is classed as ADME, organism-based. The note with it: in vivo, 672 h. A digest of the protocol: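 Female nu/nu mice (5 weeks old) given subcutaneous right-flank GIST-5R cells in Matrigel. Dosing began at tumors of 200-400 mm3; randomized, 4 mice per group. Daily oral dosing (QD) at 25, 50 or 100 mg/kg in 0.5% methylcellulose/0.4% Tween80, or vehicle alone, for 28 days. Body weight and tumor volume, (W²×L)/2, measured daily; mean±SEM.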
Background: In xenograft studies the graft and the host belong to different species.

Mast/stem cell growth factor receptor Kit (Homo sapiens), P10721 [UNDEFINED MUTATION], sequence (P10721 whole entry, looked up, stated change not applied): as the sequence (P10721 whole entry V559D/T670I, the tested form may be a part) above, with D559V, I670T counted along it
Macrophage colony-stimulating factor 1 receptor, sequence (P07333 whole entry, the tested form may be a part): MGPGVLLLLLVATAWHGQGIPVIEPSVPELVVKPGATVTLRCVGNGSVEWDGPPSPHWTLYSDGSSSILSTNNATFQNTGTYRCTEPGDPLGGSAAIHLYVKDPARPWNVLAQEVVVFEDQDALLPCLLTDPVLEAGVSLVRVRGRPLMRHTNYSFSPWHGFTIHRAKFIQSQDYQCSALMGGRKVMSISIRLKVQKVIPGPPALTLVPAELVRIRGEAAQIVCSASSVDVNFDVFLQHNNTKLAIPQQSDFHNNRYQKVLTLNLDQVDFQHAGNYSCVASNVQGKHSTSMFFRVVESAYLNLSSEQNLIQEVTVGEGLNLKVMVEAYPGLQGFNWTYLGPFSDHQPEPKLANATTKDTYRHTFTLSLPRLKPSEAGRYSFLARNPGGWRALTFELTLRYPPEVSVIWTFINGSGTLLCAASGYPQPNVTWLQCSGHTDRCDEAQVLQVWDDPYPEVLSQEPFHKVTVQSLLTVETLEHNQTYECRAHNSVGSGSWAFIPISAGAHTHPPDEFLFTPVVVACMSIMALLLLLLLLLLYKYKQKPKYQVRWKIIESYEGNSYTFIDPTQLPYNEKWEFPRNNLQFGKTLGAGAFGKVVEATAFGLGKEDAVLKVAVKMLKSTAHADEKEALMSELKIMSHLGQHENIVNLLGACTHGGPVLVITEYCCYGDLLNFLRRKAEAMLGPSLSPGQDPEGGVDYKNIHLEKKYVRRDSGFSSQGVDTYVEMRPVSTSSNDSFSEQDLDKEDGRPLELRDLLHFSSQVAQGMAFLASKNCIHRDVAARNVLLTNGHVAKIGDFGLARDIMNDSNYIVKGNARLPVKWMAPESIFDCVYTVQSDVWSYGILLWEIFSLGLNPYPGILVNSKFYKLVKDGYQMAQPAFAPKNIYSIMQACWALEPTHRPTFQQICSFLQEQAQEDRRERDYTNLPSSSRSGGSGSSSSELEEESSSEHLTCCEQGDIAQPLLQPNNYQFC
Serine/threonine-protein kinase PAK 2, sequence (Q13177 whole entry, the tested form may be a part): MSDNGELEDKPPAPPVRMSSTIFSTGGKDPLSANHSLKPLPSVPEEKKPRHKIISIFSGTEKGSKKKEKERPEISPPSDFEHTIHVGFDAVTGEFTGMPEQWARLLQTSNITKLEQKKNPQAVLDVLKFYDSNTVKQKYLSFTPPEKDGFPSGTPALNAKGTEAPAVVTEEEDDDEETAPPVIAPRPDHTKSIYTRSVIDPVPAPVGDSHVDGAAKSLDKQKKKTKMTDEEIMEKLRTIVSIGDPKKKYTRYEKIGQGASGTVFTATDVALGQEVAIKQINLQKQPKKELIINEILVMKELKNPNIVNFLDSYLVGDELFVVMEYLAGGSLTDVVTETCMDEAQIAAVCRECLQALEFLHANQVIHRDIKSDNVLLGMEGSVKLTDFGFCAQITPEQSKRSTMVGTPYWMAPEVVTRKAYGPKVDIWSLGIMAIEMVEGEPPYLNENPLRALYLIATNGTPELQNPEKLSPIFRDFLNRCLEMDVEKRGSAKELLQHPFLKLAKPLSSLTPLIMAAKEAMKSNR

By GI50 is commonly meant the concentration giving 50% growth inhibition. As usually defined, the EC50 is the midpoint of the concentration-response curve. Low readings indicate an effect from little substance, high ones a need for much substance. For `O=C(CC(=O)Nc1ccc2c(/C=C/c3ccccn3)n[nH]c2c1)Nc1cccc(F)c1`, the GI50 at 72 h in data set [1] turned out to be 3970 nM. Moreover, the values for the GI50 in data set [2] and in data set [7] were 122 nM and > 10000 nM, respectively. The molecule also had a concentration giving a half-maximal response (EC50) in data set [3] of 2050 nM. Also, the Activity in data set [4] was 0%; in data set [5], 0.1%; in [6], < 1%; in data set [13] it was “Dose-dependent effect”; in data set [18] it was “Non-Toxic”. Also, the inhibition result in data set [8], in data set [9], in data set [10] and in data set [11] was “Active” each time. Besides, the inhibition result in data set [12] is “Dose-dependent effect”. Besides, the Vd in data set [14] turned out to be 49.3 L/kg. Moreover, in data set [15], the Vz amounted to 86.8 L/kg. In addition, the inhibition entry in data set [16] is “inactive”. In addition, in data set [17], the Drug uptake entry is “Active”.
